Experimental data reported in ChEMBL document CHEMBL1148329, “Synthesis and structure-activity studies on N-[5-(1H-imidazol-4-yl)-5,6,7,8-tetrahydro-1-naphthalenyl]methanesulfonamide, an imidazole-containing alpha(1A)-adrenoceptor agonist” (J Med Chem, 2004).

Experiments:
[1] = target: T1, Alpha-2A adrenergic receptor (Homo sapiens, UniProt P08913); test: In vitro binding affinity towards alpha-2A adrenergic receptor of human clone in radioligand binding assay
T1 sequence (P08913 whole entry): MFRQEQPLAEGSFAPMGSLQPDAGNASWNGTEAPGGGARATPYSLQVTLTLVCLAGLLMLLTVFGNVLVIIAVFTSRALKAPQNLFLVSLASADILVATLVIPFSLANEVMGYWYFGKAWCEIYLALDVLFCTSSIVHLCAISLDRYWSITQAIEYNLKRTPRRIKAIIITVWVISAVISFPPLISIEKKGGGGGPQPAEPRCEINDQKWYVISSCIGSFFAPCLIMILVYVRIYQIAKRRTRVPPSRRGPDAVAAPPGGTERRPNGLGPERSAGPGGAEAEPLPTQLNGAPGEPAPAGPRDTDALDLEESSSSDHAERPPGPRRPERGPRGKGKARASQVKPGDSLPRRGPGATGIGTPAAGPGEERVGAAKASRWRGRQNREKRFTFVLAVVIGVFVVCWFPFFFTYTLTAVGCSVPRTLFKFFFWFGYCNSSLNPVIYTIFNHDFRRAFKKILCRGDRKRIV

[2] = target: T2, Alpha-1A adrenergic receptor (Oryctolagus cuniculus) (UniProt O02824); test: Efficacy relative to phenylephrine (PE) to constrict tissue containing the alpha-1A adrenergic receptor in rabbit urethra; format: functional, tissue-based
T2 sequence (whole entry): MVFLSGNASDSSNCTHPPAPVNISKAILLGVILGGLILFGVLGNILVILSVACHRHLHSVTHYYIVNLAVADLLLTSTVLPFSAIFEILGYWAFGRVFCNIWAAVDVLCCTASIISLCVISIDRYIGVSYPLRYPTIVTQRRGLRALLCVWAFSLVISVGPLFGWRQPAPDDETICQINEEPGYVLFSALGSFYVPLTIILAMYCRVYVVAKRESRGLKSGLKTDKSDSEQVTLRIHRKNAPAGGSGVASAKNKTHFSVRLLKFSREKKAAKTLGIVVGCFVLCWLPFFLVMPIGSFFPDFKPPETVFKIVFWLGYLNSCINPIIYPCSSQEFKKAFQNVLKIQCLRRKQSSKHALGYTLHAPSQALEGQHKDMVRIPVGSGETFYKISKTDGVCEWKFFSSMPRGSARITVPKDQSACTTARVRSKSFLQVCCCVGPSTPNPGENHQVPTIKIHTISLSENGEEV
Outline: (§1)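 α1-agonist dose–response curves in isolated tissue: rabbit urethra (α1A), rat spleen (α1B), rat aorta (α1D). Agonist potency and efficacy read from the concentration–response curves.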

[3] = target: T2, Alpha-1A adrenergic receptor (Oryctolagus cuniculus); test: Functional agonism of the compounds to constrict tissue containing the alpha-1A adrenergic receptor in rabbit urethra; format: tissue-based; outline: as §1
[4] = target: T3, Alpha-2A adrenergic receptor (Rattus norvegicus) (UniProt P22909); test: Functional agonism to constrict tissue containing alpha-2A adrenergic receptor in rat prostatic vas deferens; format: tissue-based
T3 sequence (whole entry): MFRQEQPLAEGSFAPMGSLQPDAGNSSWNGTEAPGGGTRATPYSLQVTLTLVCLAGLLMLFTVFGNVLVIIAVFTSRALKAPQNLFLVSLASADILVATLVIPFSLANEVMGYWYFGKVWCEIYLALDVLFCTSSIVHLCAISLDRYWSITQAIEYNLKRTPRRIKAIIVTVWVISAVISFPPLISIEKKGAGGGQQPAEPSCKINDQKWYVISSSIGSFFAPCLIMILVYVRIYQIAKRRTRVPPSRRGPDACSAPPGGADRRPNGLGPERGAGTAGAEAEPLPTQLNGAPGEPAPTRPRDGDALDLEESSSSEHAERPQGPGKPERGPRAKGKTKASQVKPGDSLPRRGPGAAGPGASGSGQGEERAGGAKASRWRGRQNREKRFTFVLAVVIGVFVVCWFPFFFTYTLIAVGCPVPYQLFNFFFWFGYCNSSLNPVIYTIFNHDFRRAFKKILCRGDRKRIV

[5] = target: T4, Alpha-1B adrenergic receptor (Mesocricetus auratus, UniProt P18841); test: In vitro binding affinity towards alpha-1B adrenergic receptor of hamster clone in radioligand binding assay; format: single protein
T4 sequence (P18841 whole entry): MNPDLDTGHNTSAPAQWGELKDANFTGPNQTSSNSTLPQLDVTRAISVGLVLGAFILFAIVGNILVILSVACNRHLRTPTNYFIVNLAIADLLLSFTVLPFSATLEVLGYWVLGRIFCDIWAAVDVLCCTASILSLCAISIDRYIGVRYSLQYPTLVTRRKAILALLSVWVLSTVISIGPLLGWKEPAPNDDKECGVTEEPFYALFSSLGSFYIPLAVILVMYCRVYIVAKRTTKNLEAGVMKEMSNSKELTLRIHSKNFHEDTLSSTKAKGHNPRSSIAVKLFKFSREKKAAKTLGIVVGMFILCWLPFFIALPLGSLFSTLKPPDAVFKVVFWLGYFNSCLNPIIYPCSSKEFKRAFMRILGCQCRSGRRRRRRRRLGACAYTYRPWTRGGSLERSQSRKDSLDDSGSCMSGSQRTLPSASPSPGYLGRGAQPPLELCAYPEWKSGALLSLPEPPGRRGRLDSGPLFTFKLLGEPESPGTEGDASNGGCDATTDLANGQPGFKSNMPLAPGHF
Outline: (§2)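 Radioligand binding at α1 subtypes: α1A from rat submaxillary gland, α1B hamster clone, α1D rat clone. Run essentially per an earlier method.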

[6] = system: Canis familiaris; test: Uroselectivity was determined by measuring effective dose required for 20 mmHg increase of mean arterial pressure (MAP) in vivo in dog; format: functional, Canis lupus familiaris, Artery
Outline: (§3)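 Dog model recording intraurethral pressure (IUP) and mean arterial pressure (MAP) simultaneously. Increasing iv doses given, maximal effect of each dose taken. Doses giving a 5 mmHg rise in IUP (ED Δ5) or 20 mmHg rise in MAP (ED Δ20) were calculated, in nmol/kg ± SEM, n ≥ 4 (2 or 3 where footnoted).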

[7] = Selectivity is ratio of efficacy of alpha-2A to that of alpha1A adrenoceptor; format: functional
[8] = organism: Rattus norvegicus; test: Relative affinities for alpha2B and alpha1A receptors
[9] = Relative affinities for alpha-2a and alpha-1A receptors
[10] = target: Alpha adrenergic receptor 1A and 1B (Rattus norvegicus) (UniProt P15823+P43140); test: Selectivity is ratio of pKi (binding affinity) of alpha-1B receptor to that of alpha-1A receptor.; format: protein assay
[11] = target: Alpha adrenergic receptor 1A and 1D (Rattus norvegicus) (UniProt P23944+P43140); test: Selectivity is ratio of pKi (binding affinity) of Alpha-1D to that of alpha1A; format: protein assay
[12] = target: T5, Alpha-2B adrenergic receptor (Rattus norvegicus, UniProt P19328); test: In vitro binding affinity towards alpha-2B adrenergic receptor of rat neonatal lung in radioligand binding assay
T5 sequence (P19328 whole entry): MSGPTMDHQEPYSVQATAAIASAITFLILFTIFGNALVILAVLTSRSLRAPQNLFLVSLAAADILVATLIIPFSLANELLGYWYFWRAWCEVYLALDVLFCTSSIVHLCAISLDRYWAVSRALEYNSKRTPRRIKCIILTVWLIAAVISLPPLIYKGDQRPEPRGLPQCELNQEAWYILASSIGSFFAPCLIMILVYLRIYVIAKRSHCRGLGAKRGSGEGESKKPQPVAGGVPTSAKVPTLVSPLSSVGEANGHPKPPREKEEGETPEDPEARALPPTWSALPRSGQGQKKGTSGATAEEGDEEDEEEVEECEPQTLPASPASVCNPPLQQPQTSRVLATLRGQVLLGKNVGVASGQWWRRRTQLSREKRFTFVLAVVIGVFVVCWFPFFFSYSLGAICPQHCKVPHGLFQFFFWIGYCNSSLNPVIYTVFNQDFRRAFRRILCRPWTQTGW

[13] = organism: Canis familiaris; test: Ratio of MAP ED delta20 to that of IUP ED delta5
[14] = target: T3, Alpha-2A adrenergic receptor (Rattus norvegicus); test: Efficacy relative to clonidine to constrict tissue containing the alpha-2A adrenergic receptor in rat prostatic vas deferens
[15] = target: T6, Alpha-1A adrenergic receptor (Bos taurus, UniProt P18130); test: In vitro binding affinity towards alpha-1A adrenergic receptor of bovine clone in radioligand binding assay
T6 sequence (P18130 whole entry): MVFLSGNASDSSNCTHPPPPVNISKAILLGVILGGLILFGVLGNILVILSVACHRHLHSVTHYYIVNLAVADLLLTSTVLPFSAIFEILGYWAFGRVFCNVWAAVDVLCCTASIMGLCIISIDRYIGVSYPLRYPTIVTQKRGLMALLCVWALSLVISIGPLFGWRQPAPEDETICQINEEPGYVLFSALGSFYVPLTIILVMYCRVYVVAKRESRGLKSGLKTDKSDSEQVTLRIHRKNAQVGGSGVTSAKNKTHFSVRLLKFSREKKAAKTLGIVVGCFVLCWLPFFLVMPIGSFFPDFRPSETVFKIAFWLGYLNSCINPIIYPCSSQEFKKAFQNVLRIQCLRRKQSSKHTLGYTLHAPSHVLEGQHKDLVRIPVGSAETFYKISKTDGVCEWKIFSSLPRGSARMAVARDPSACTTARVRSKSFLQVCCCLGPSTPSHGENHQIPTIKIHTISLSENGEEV

[16] = target: T7, Alpha-1D adrenergic receptor (Rattus norvegicus, UniProt P23944); test: In vitro binding affinity towards alpha-1D adrenergic receptor of rat clone in radioligand binding assay; outline: as §2
T7 sequence (P23944 whole entry): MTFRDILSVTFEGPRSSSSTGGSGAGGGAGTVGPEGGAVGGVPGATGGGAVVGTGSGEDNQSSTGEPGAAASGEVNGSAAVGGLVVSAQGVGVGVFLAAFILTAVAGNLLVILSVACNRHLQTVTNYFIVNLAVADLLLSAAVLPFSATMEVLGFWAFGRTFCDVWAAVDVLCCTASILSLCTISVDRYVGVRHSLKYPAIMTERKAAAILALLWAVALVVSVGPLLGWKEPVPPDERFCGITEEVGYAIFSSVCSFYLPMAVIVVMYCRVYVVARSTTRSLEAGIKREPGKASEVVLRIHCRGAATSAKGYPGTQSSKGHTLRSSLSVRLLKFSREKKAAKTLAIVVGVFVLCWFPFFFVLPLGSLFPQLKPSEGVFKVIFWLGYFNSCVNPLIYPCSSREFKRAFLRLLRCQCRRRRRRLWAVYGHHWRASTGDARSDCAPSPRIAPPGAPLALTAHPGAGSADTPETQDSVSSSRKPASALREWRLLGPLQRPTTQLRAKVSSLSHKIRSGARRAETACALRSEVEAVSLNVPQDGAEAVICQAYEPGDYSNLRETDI

[17] = target: T8, Alpha-1B adrenergic receptor (Rattus norvegicus) (UniProt P15823); test: Functional agonism of the compounds to constrict tissue containing the alpha-1B adrenergic receptor in rat spleen; format: tissue-based
T8 sequence (whole entry): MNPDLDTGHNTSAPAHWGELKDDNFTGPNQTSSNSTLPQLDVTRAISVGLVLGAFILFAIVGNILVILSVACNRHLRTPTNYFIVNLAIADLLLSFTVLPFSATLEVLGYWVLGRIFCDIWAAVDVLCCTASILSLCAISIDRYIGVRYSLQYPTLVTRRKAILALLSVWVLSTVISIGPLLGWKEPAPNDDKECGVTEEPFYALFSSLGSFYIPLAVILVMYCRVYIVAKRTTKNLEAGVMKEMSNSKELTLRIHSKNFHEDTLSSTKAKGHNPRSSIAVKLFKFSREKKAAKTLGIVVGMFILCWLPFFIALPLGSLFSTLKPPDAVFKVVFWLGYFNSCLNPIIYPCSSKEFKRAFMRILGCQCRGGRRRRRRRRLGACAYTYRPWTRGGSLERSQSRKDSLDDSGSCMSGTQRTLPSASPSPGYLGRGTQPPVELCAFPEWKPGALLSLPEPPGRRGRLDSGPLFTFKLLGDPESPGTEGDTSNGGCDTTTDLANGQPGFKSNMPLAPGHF
Outline: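 Agonist dose–response curves were run on isolated tissue: rabbit urethra for α1A, rat spleen for α1B, and rat aorta for α1D.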

[18] = target: T8, Alpha-1B adrenergic receptor (Rattus norvegicus); test: Efficacy relative to phenylephrine (PE) constriction of rat spleen containing alpha-1B adrenergic receptor; format: functional, tissue-based; outline: as §1
[19] = system: Canis familiaris; test: Uroselectivity was determined by measuring effective dose required for 5 mmHg increase of intraurethral pressure (IUP) in vivo in dog; format: functional, Canis lupus familiaris; outline: as §3

Alpha adrenergic receptor 1A and 1B (Rattus norvegicus), sequence (P43140 whole entry, looked up, one chain of several): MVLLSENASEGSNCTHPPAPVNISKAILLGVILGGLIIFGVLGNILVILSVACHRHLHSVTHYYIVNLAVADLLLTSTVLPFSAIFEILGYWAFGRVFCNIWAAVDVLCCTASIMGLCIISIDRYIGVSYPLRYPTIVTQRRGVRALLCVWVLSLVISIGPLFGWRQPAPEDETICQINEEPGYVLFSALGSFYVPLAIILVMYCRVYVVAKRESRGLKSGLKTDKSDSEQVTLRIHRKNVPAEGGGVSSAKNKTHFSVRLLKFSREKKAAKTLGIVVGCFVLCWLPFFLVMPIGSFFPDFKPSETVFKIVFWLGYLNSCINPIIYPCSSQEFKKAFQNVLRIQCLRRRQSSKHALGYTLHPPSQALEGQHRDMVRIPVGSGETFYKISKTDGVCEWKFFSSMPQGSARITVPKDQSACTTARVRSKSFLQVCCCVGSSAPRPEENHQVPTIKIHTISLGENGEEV

Row | SMILES | Ki [1] | Efficacy [2] | pD2 [3] | pD2 [4] | Ki [5] | ED delta20 [6] | Selectivity [7] | Selectivity [8] | Selectivity [9] | Selectivity [10] | Selectivity [11] | Ki [12] | Ratio [13] | Efficacy [14] | Ki [15] | Ki [16] | pD2 [17] | Efficacy [18] | ED delta5 [19]
1 | CCS(=O)(=O)Nc1cccc2c1CCCC2c1c[nH]cn1 (single isomer, unassigned; (+)) | 132 nM | 71% | 6.77 | 5.95 | 1320 nM | 34 nM/kg | 7 | 40 | 3 | 30 | 20 | 1700 nM | 3.3 | 66% |  |  |  |  | 
2 | CN(C)S(=O)(=O)Nc1cccc2c1CCCC2c1c[nH]cn1 (configuration not stated) |  |  |  |  | > 10000 nM |  |  |  |  | 20 | 3 |  |  |  | 977 nM |  |  |  | 
3 | CCS(=O)(=O)Nc1ccc2c(c1)C(c1c[nH]cn1)CCC2 (configuration not stated) | 22.9 nM |  |  |  | 1350 nM |  |  | 0.02 | 0.02 | 1 | 0.2 | 22.4 nM |  |  | 2040 nM | 339 nM |  |  | 
4 | COc1ccc(NS(C)(=O)=O)c2c1C(c1c[nH]cn1)CCC2 (configuration not stated) |  | 57% | 4.81 |  | > 10000 nM | 1850 nM/kg |  |  |  | > 6 | > 6 |  | 2.6 |  |  | > 10000 nM | 4.74 | 26% | 
5 | COC(=O)Nc1cccc2c1CCCC2c1c[nH]cn1 (configuration not stated) |  |  |  |  |  |  |  |  |  | 100 | 30 |  |  |  | 148 nM |  |  |  | 
6 | CS(=O)(=O)Nc1c(O)ccc2c1CCCC2c1c[nH]cn1 (configuration not stated) | 44.7 nM | 104% |  |  |  | 0.16 nM/kg |  |  |  |  |  | 47.9 nM | 1 |  |  |  |  | 94% | 0.18 nM/kg
